Results gathered from unrelated publications.
Each line is one published result; the experiments were not run side by side.
Target: Glycogen synthase kinase-3 beta (GSK3B, Homo sapiens, UniProt P49841)
Mode: inhibitor

CN(c1ncccc1CNc1nc(Nc2ccc3c(c2)CC(=O)N3)ncc1C(F)(F)F)S(C)(=O)=O
inhibition (enzyme activity; 1 µM): 92.7%

CN1CC(Oc2cnc(C#N)cc2-c2ccn3nc(NC(=O)C4CC4)cc3c2)C1
inhibition (enzyme activity; 1 µM): -8%

Nc1nc(Nc2ccc(S(N)(=O)=O)cc2)sc1C(=O)c1ccccc1[N+](=O)[O-]
inhibition (enzyme activity; 0.1 µM): 60 to 66%

CN(C)C1CCN(CC#Cc2nn(C3CCCC3)c3nc(NCc4ccccc4)ncc23)C1 (centres unmarked)
inhibition (enzyme activity, FRET; 1 µM): -1%

NC(=O)c1cnccn1
inhibition (enzyme activity, ADP detection; 100 µM): 7.9%

CNc1cc(Oc2cc(C(=O)Nc3cc(N4CCN(C)CC4)cc(C(F)(F)F)c3)ccc2C)ncn1
inhibition (target engagement in cells, chemoproteomics; Huh-7; 1 µM): -17.6%

c1ccc(CNc2nc(N3CCOc4ccccc43)nc3c2CCCC3)cc1
inhibition (target engagement in cells, chemoproteomics; 20 mM): -3.9%

CS(=O)(=O)Nc1cccc(-c2csc(NC(=O)CSc3nc4nccnc4c(=O)n3CCc3ccccc3)n2)c1
inhibition (enzyme activity; 10 µM): 2%

O=C1CN(/N=C/c2ccc(-c3ccc([N+](=O)[O-])cc3)o2)C(O)=N1
inhibition (enzyme activity, ADP detection; 100 µM): 31.2%

CCN(CC)CCNC(=O)c1c(C)[nH]c(/C=C2\C(=O)Nc3ccc(F)cc32)c1C
inhibition (enzyme activity; 0.3 µM): -4%

NS(=O)(=O)Cc1noc2ccccc12
inhibition (enzyme activity, ADP detection; 100 µM): 21.9%

COc1cc2ncnc(Nc3ccc(Oc4ccccc4)cc3C)c2cc1OC
inhibition (enzyme activity; 1 µM): -2%

COc1cc(-c2coc3cc(OC)c(OC)c(OC)c3c2=O)cc(OC)c1OC
inhibition (enzyme activity, ADP detection; 100 µM): 3%

CCCCNc1ncc2c(-c3ccc(F)cc3)nn(C[C@H]3CC[C@H](N)CC3)c2n1
inhibition (target engagement in cells, chemoproteomics; 20 mM): 4.2%
